This is an account of results in ChEMBL document CHEMBL1139252, “Inhibition of purple acid phosphatase with alpha-alkoxynaphthylmethylphosphonic acids” (Bioorg Med Chem Lett, 2009).

The source made the active and inactive calls. The calls are words filed in the database; no cut-off is given here.

The target of test [1] is T1, Fe(3+)-Zn(2+) purple acid phosphatase (Phaseolus vulgaris) (UniProt P80366).
T1 sequence (whole entry): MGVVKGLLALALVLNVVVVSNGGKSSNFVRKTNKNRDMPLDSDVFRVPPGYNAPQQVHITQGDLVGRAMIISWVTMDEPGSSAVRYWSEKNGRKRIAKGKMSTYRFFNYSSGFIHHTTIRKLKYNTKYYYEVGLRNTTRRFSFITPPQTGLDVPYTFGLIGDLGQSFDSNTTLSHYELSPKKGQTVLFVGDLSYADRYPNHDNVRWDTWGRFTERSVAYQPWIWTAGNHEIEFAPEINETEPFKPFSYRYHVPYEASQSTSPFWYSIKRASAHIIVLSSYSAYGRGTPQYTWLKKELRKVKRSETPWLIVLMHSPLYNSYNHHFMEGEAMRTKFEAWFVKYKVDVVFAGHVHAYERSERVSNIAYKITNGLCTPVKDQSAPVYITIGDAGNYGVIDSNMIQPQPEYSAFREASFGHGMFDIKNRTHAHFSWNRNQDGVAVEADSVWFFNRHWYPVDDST
Put plainly: Inhibition of red kidney bean PAP at pH 6.2. The gist of the method: (§1)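 Each enzyme was run at its own pH optimum: red kidney bean PAP at pH 6.2 and pig PAP at pH 4.9. IC50 values were determined experimentally. Separate inhibition constants were derived for binding to the free enzyme and to the enzyme–substrate complex.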

The next test is filed under the species Homo sapiens. The experiment in a line: Inhibition of human PAP.
For test [2], the species on record is Sus scrofa. Put plainly: Activity of pig PAP at pH 4.9.
Test [3] is filed under the species Sus scrofa. Put plainly: Inhibition of pig PAP at pH 4.9. The gist of the method: as §1

Take `O=P(O)(O)C(O)c1cccc2ccccc12` (configuration not stated): the logIC50 in test [1] is 0.7. The outcome in the test filed under Homo sapiens was inactive.

For `O=P(O)(O)Cc1cccc2ccccc12`, the logIC50 in test [1] is > 0.845.

Broadly, the Km is the concentration of substrate that gives half-maximal velocity. Regarding `CCCCCCCCCCOC(c1cccc2ccccc12)P(=O)(O)O` (racemic), in test [1], the Kic amounted to 0.004 mM, the Kiuc turned out to be 0.03 mM and the logIC50 is -2.1. Further, the Km in the test filed under Sus scrofa [2] stood at 1130 µM. Also, in the test filed under Sus scrofa [3], the Kic worked out at 0.017 mM, the Kiuc amounted to 0.02 mM and the logIC50 was -1.7.

Regarding `CCCCCCCCOC(c1cccc2ccccc12)P(=O)(O)O` (racemic), in test [1], the Kic worked out at 0.05 mM, the Kiuc worked out at 0.129 mM and the logIC50 is -1. The Km in the test listed under Sus scrofa [2] stood at 1500 µM. In addition, in the test filed under Sus scrofa [3], the Kic was found to be 0.023 mM, the Kiuc turned out to be 0.044 mM and the logIC50 is -1.5.

Take `CCCCCCOC(c1cccc2ccccc12)P(=O)(O)O` (racemic): in test [1], the Kic came out at 1.47 mM, the Kiuc is 1.43 mM and the logIC50 came to 0. Moreover, the Km in the test listed under Sus scrofa [2] is 2650 µM. Also, the logIC50 in the test listed under Sus scrofa [3] was -0.37.
